One data set deals with MT1-MMP (Homo sapiens, UniProt P50281). Nature of the data set: MT1-MMP activity assay. Format: cell-based. The following applies: WM266-4 cells, 0.32 µM, overnight. The essentials: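 WM266-4 cells treated overnight with test compound (0.32 µM final). Comparators were a neutralizing antibody (1 μg/ml), recombinant MT1-MMP (0.5 μg/ml) or shMT1-MMP expression. Membranes extracted by three freeze-thaw cycles, sonicated, pelleted (30 min, 13 000 g, 4°C) and resuspended in PBS. Equal protein incubated with fluorogenic substrate Mca-PLGL-Dap(Dnp)-AR-NH2; fluorescence read at Ex/Em […].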

Data set [1] has as its system MMP2. Nature of the data set: Gelatin zymography of conditioned medium. The format is cell-based, human. The settings on record: WM266-4 cells, 0.32 µM. In a few lines:
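WM266-4 cells were treated with 0.32µM test compound or DMSO, and serum-free conditioned medium was collected. Medium was concentrated on a 30K cutoff device, and 10 μg protein was run on 8% SDS-PAGE containing 2 mg/ml gelatin. Gels were washed in 2.5% Triton X-100, then incubated overnight at 37°C in 50 mM Tris-HCl, 5 mM CaCl2, 0.1% Triton X-100, pH 7.8. Gels were Coomassie R250-stained 45 min, then destained.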

The test system of the next data set is melanoma cell lines. Nature of the data set: Cell proliferation assay. Format: cell-based, human. In a few lines:
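Crystal violet growth assay. Melanoma cells were kept in DMEM with 10% FCS, 1% glutamine and 1% penicillin-streptomycin. They were seeded at 16,000/cm2 in triplicate and treated with 0.32 µM test compound or DMSO vehicle. shMT1-MMP WM266-4 cells received recombinant MMP2 at 25ng/ml. At each time point cells were fixed in 10% buffered formalin and stained with crystal violet. Growth is expressed relative to controls.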

The subject of data set [2] is WM266-4 cells. As to the kind of experiment: Scratch migration assay. The format is cell-based, human.
For data set [3], the system named is WM266-4 cells. As to the kind of experiment: Transwell Matrigel invasion assay. Format: cell-based, human. In a few lines:
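25 × 10^4 WM266-4 cells in suspension were treated with 0.16 or 0.32µM test compound; shMT1-MMP cells got recombinant MMP2 at 25ng/ml. Cells were placed in 8-µm-pore inserts, uncoated or coated with growth-factor-reduced Matrigel, with DMEM plus 5% FBS below. After 24 h, cells on the bottom membrane were fixed in 4% formaldehyde and stained with Coomassie. Stain was extracted in 10% acetic acid and read at […], in triplicate. Invasion % = Matrigel/control insert × 100.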

The test system of a further data set is RAC1. As to the kind of experiment: RAC1 activity assay. The format is cell-based, human. The settings on record: WM266-4 cells, 0.32 µM, 24 hours. In a few lines:
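Cells at 70% confluency were serum-starved in DMEM with 0.5% serum for 24 h, then serum-free for a further 24 h. They were lysed in the G-LISA kit buffer. Equal protein amounts were added to Rac1-GTP-binding wells, and active RAC1 was read at OD 490 nm.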

The test system of data set [4] is WM266-4 cells. As to the kind of experiment: Orthotopic melanoma model: WM266-4 cells intradermally in NOD/SCID mice. Format: in vivo. In a few lines: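 Male NOD/SCID mice (5–8 weeks) received 2 × 10^6 luciferase-transduced WM266-4 cells intradermally in dorsal flanks (9 control, 18 treated tumors). Dosing began at about 120 mm3 mean tumor volume: 25 mg/Kg once daily subcutaneously, from 7.5 mg/ml in sterile PBS, filter-sterilized. Tumor volume taken as (w2 × l) × 0.52 and normalized to time 0. Primary tumors resected at day 42. Lung bioluminescence checked twice weekly. Lungs/thymi S100-stained at 30 weeks post-surgery.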

The test system of another data set is other MMPs. The settings on record: cited from earlier work.
For data set [5] the following is noted: cited from earlier work.
For data set [6] the following is noted: cited from earlier work. This is another data set of the same source.
The subject of a further data set is prostate cancer. The settings on record: cited from earlier work.
In data set [7] the target is T1, MMP2 (Homo sapiens, UniProt P08253).
T1 sequence (P08253 110-660): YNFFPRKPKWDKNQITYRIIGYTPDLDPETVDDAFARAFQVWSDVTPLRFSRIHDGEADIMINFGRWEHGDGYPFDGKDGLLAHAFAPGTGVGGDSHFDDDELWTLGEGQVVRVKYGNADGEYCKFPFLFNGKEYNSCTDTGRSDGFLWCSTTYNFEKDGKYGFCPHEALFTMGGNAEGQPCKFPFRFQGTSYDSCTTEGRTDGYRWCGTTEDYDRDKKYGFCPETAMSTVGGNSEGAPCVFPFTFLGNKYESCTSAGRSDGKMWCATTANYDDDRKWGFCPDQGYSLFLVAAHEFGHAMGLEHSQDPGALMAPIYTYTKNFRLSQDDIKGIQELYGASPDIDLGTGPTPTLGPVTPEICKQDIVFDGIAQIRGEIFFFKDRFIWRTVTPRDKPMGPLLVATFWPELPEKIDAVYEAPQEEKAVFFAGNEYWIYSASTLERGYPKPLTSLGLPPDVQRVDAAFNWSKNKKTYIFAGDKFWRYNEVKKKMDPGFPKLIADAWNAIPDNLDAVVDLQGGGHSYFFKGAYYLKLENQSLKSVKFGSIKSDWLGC
The settings on record: cited from earlier work.

Where [8] appears, read: WM266-4 cells, recombinant MMP2 25ng/ml.

Take `Nc1ccc(Oc2ccc(S(=O)(=O)CC3CS3)cc2)cc1` (stereo not shown) [ND-322]: the MT1-MMP activity result on MT1-MMP is “as effective as antibody neutralization and knockdown”. The “MMP2 activation by gelatin zymography” value in the data set with MMP2 [1] is on record as “inhibited MMP2 activation”. In the data set on melanoma cell lines (0.32 µM), the “cell growth of several melanoma cell lines” value is “inhibited cell growth”. Further, the “motility (migration) of WM266-4 melanoma cells” value in the data set with WM266-4 cells [2] (0.16 and 0.32 µM, dose dependent) is reported as “inhibited significantly”. The “invasion capacity of WM266-4 melanoma cells” value in the data set on WM266-4 cells [3] (0.16 and 0.32 µM, 24 hours, dose dependent) is listed as “inhibited significantly”. Moreover, the “activity of the small GTPase RAC1” value in the data set on RAC1 is recorded as “reduce the activity”. For the same molecule, the “tumor growth compared to controls” value with WM266-4 cells [4] (25 mg/Kg/day subcutaneously, NOD/SCID mice) is “reduced tumor growth significantly”. In the data set with WM266-4 cells [4] (25 mg/Kg/day, NOD/SCID mice), the “body weight over time” value is given as “maintained their weight” and the tolerability of treatment result is “well tolerated”. In addition, the “mice presenting with tumor cells in the lungs (lung metastasis)” value in the data set with WM266-4 cells [4] (30 weeks post-surgery, control animals 90%) amounted to 40%. The “inhibition of other MMPs” value with other MMPs is on record as “does not inhibit or poorly inhibits”. For the same molecule, the “crossing of the blood/brain barrier” value in data set [5] is “cross the blood/brain barrier”. Further, in [6], the “tolerability in a model of wound healing” value is given as “well tolerated”.
As for `O=S(=O)(CC1CS1)c1ccc(Oc2ccccc2)cc1` (stereo not shown) [SB-3CT, reference compound], the “crossing of the blood/brain barrier” value in [5] was “cross the blood/brain barrier”. Moreover, the “bone metastasis in a xenograft model of prostate cancer” value with prostate cancer was “effectively prevent bone metastasis”.
Take “TIMP1: tissue inhibitor of matrix metalloproteinase (TIMP)1”: the “residence time bound to MMP2” value in the data set with MMP2 [7] was 6.9 min.

B1: recombinant active MMP2: recombinant active MMP2 added to cells at 25ng/ml (protein, UniProt P08253 110-660, looked up)
72 kDa type IV collagenase: YNFFPRKPKWDKNQITYRIIGYTPDLDPETVDDAFARAFQVWSDVTPLRFSRIHDGEADIMINFGRWEHGDGYPFDGKDGLLAHAFAPGTGVGGDSHFDDDELWTLGEGQVVRVKYGNADGEYCKFPFLFNGKEYNSCTDTGRSDGFLWCSTTYNFEKDGKYGFCPHEALFTMGGNAEGQPCKFPFRFQGTSYDSCTTEGRTDGYRWCGTTEDYDRDKKYGFCPETAMSTVGGNSEGAPCVFPFTFLGNKYESCTSAGRSDGKMWCATTANYDDDRKWGFCPDQGYSLFLVAAHEFGHAMGLEHSQDPGALMAPIYTYTKNFRLSQDDIKGIQELYGASPDIDLGTGPTPTLGPVTPEICKQDIVFDGIAQIRGEIFFFKDRFIWRTVTPRDKPMGPLLVATFWPELPEKIDAVYEAPQEEKAVFFAGNEYWIYSASTLERGYPKPLTSLGLPPDVQRVDAAFNWSKNKKTYIFAGDKFWRYNEVKKKMDPGFPKLIADAWNAIPDNLDAVVDLQGGGHSYFFKGAYYLKLENQSLKSVKFGSIKSDWLGC
Regarding B1, the “rescue of cell growth in cells expressing shMT1-MMP” value in the data set on melanoma cell lines (setting [8]) is on record as “did not rescue cell growth”. In addition, the “rescue of cell motility in cells expressing shMT1-MMP” value in the data set with WM266-4 cells [2] (WM266-4 cells, recombinant MMP2 25ng/ml, 24 hours) is listed as “rescued”. Moreover, the “rescue of cell invasion in cells expressing shMT1-MMP” value in the data set on WM266-4 cells [3] (setting [8]) is given as “rescued”.
